Drawing on ChEMBL document CHEMBL3044828, “Synthesis of 1-acyl-3-isopropenylbenzimidazolone derivatives and their activity against Botrytis cinerea” (J Agric Food Chem, 2010), this text covers IC50 for 27 compounds.

Molecules are shown by their SMILES. In brackets after ≈: the same amount, converted by molar mass.

This test relates to Botrytis cinerea. Kind of test: Fungicidal activity against Botryotinia fuckeliana assessed as inhibition of spore germination at 25 degC after 6 hr by microscopic analysis. It counts as functional, organism-based. In a few lines:
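B. cinerea strain from a university plant disease institute, grown 2 weeks at 20 °C on PDA; conidia scraped into sterile water, filtered through cheesecloth, suspended in 0.1% Tween 20 and adjusted to 1.0 × 10⁶ spores/mL. Samples taken up in methanol and diluted in sterile water to a concentration series (methanol <1% final); 1% methanol control. 10 μL spore–sample aliquots on glass slides in triplicate, moist chamber, germination scored microscopically.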

Turning to `C=C(C)n1c(=O)n(C(=O)c2ccco2)c2ccccc21`, the IC50 turned out to be 104 µg/mL (≈ 387 µM).

Regarding `C=C(C)n1c(=O)n(C(=O)c2ccncc2)c2ccccc21`, the half-maximal inhibitory concentration (IC50) is 152 µg/mL (≈ 544 µM).

As for `C=C(C)n1c(=O)n(C(=O)CCCCC)c2ccccc21`, the IC50 was 129 µg/mL (≈ 475 µM).

For `C=C(C)n1c(=O)n(C(=O)C(C)C)c2ccccc21`, the 50% inhibitory concentration (IC50) came out at 134 µg/mL (≈ 548 µM).

`C=C(C)n1c(=O)n(C(=O)C(CC)CC)c2ccccc21`: the IC50 turned out to be 277 µg/mL (≈ 1020 µM).

For the compound `C=C(C)n1c(=O)n(C(=O)CCC(C)C)c2ccccc21`, the 50% inhibitory concentration (IC50) was 335 µg/mL (≈ 1230 µM).

`C=C(C)n1c(=O)n(C(=O)Cc2ccccc2)c2ccccc21`: the IC50 came out at 168 µg/mL (≈ 576 µM).

Regarding `C=C(C)n1c(=O)n(C(=O)Cc2ccc(Cl)cc2)c2ccccc21`, the IC50 was 17.3 µg/mL (≈ 52.8 µM).

Consider `C=C(C)n1c(=O)n(C(=O)Cc2ccc3ccccc3c2)c2ccccc21`, for which the IC50 is above 500 µg/mL.

As for `C=C(C)n1c(=O)n(C(=O)CCc2ccccc2)c2ccccc21`, the half-inhibitory concentration (IC50) stood at 126 µg/mL (≈ 410 µM).

Regarding `C=C(C)n1c(=O)n(C(=O)C(CC)c2ccccc2)c2ccccc21` (configuration not stated), the 50% inhibitory concentration (IC50) is 186 µg/mL (≈ 580 µM).

`C=C(C)n1c(=O)n(C(=O)Cc2ccc(OC)cc2)c2ccccc21`: the 50% inhibitory concentration (IC50) came out at 118 µg/mL (≈ 366 µM).

`C=C(C)n1c(=O)n(C(=O)COc2ccccc2)c2ccccc21`: the 50% inhibitory concentration (IC50) is 303 µg/mL (≈ 983 µM).

As for `C=C(C)n1c(=O)n(C(=O)COc2ccc(Cl)cc2)c2ccccc21`, the half-maximal inhibitory concentration (IC50) stood at 108 µg/mL (≈ 315 µM).

On to `C=C(C)n1c(=O)n(C(=O)CCCc2c[nH]c3ccccc23)c2ccccc21`, for which the IC50 was 302 µg/mL (≈ 839 µM).

With `C=CC(=O)n1c(=O)n(C(=C)C)c2ccccc21`, the IC50 was 32.2 µg/mL (≈ 141 µM).

Regarding `C=C(C)C(=O)n1c(=O)n(C(=C)C)c2ccccc21`, the IC50 stood at 64 µg/mL (≈ 264 µM).

With `C=C(C)n1c(=O)n(C(=O)c2ccccc2)c2ccccc21`, the IC50 amounted to 81.9 µg/mL (≈ 294 µM).

Consider `C=C(C)n1c(=O)n(C(=O)c2ccc([N+](=O)[O-])cc2)c2ccccc21`, for which the 50% inhibitory concentration (IC50) came to 93.3 µg/mL (≈ 289 µM).

For the compound `C=C(C)n1c(=O)n(C(=O)c2ccccc2[N+](=O)[O-])c2ccccc21`, the half-inhibitory concentration (IC50) stood at 442 µg/mL (≈ 1370 µM).

As for `C=C(C)n1c(=O)n(C(=O)c2ccc(Cl)cc2)c2ccccc21`, the concentration for half-maximal inhibition (IC50) was 66.8 µg/mL (≈ 214 µM).

Regarding `C=C(C)n1c(=O)n(C(=O)c2ccccc2Cl)c2ccccc21`, the IC50 was 17.2 µg/mL (≈ 54.9 µM).

As to `C=C(C)n1c(=O)n(C(C)=O)c2ccccc21`, the IC50 is above 500 µg/mL.

With `C=C(C)n1c(=O)n(C(=O)CC)c2ccccc21`, the IC50 was above 500 µg/mL.

For `C=C(C)n1c(=O)n(C(=O)CCC)c2ccccc21`, the IC50 was above 500 µg/mL.

Regarding `C=C(C)n1c(=O)n(C(=O)CCCC)c2ccccc21`, the IC50 was 254 µg/mL (≈ 984 µM).

With `Cc1cc(C)nc(Nc2ccccc2)n1` [PYRIMETHANIL], the IC50 came out at 209 µg/mL (≈ 1050 µM).

By IC50 is commonly meant the concentration that inhibits the measured activity by half.
